In ChEMBL document CHEMBL2331119 (Bioorg Med Chem Lett, 2013):
pKi: −log10 of the molar value. Calls of active or inactive are those of the source. The calls are words filed in the database; no cut-off is given here.

Columns and labels:
[1] = target: T1, Sodium-dependent serotonin transporter (Homo sapiens, UniProt P31645); format: cell-based, COS-7
Target sequence in this assay (P31645 whole entry): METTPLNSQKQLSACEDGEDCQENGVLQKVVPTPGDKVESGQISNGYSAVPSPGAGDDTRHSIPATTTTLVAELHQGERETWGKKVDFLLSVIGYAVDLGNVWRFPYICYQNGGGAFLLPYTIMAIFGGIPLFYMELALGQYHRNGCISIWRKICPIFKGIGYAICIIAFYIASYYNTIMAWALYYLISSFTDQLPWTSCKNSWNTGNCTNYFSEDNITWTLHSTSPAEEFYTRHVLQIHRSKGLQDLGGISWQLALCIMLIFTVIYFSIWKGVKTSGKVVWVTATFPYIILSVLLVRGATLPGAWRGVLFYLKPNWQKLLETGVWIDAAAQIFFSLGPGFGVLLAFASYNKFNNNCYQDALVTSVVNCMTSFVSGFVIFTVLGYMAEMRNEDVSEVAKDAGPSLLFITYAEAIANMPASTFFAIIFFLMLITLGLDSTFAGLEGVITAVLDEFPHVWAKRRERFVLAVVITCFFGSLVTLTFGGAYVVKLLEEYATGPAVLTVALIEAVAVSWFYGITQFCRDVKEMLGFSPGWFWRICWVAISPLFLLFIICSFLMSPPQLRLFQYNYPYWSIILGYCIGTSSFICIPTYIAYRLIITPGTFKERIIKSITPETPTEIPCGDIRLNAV

[2] = target: Sodium-dependent dopamine transporter (Homo sapiens, UniProt Q01959); assay: Inhibition of [3H]dopamine uptake at human DAT expressed in COS7 cells after 3 mins by beta-counting; format: cell-based, COS-7
Chain of Sodium-dependent dopamine transporter (Q01959 whole entry): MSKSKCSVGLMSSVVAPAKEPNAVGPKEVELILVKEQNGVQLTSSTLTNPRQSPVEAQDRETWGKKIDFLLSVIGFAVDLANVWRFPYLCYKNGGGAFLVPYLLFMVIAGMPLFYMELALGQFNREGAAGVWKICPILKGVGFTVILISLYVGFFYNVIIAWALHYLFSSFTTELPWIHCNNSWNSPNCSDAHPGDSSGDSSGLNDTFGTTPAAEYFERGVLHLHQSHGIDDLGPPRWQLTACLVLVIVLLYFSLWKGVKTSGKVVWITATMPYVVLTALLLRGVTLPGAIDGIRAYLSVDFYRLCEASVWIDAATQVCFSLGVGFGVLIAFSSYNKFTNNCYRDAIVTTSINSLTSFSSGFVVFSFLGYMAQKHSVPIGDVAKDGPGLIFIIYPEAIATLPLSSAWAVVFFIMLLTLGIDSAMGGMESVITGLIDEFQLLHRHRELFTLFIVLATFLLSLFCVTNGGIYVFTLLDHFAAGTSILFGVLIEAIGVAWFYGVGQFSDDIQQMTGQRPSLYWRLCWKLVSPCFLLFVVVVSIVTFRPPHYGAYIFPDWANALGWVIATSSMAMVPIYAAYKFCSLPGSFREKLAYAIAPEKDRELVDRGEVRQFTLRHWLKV

[3] = target: Sodium-dependent noradrenaline transporter (Homo sapiens, UniProt P23975); assay: Inhibition of [3H]dopamine uptake at human NET expressed in COS7 cells after 5 mins by beta-counting; format: cell-based, COS-7
Chain of Sodium-dependent noradrenaline transporter (P23975 whole entry, the tested form may be a part): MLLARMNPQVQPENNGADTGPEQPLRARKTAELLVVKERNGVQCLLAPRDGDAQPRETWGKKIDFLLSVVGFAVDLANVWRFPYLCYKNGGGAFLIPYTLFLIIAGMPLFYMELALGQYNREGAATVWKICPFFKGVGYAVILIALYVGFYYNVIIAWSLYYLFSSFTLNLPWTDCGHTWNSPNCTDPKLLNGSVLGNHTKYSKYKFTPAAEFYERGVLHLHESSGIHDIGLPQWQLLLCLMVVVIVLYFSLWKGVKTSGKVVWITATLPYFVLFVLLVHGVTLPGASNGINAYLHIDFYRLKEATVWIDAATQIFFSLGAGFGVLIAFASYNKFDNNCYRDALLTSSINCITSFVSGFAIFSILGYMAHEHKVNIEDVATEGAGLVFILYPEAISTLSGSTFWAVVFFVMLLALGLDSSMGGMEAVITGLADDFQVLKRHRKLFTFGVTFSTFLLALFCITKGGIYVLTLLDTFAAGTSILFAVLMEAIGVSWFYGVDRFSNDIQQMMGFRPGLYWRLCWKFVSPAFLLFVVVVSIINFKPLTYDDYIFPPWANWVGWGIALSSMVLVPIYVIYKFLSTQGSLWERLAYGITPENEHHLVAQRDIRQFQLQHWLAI

[4] = target: T1, Sodium-dependent serotonin transporter; assay: Binding affinity to EGFP fused human SERT expressed in HEK293 cells after 1 hr by confocal microscopy; format: cell-based
How it was run: (§1)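 Live HEK293 cells stably expressing EGFP-hSERT were incubated 1 h at 37°C with 20 nM rhodamine-labeled ligand. […] Confocal microscopy scored red-channel fluorescence at the cell surface against EGFP (green) distribution. Images are representative of more than 3 individual experiments.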
Target sequence in this assay (P31645 whole entry, looked up): as the sequence (P31645 whole entry) above

COS-7 [5] = assay: Ratio of Ki for human DAT expressed in COS7 cells to Ki for human SERT expressed in COS7 cells; format: cell-based
[6] = target: T1, Sodium-dependent serotonin transporter; assay: Binding affinity to EGFP fused human SERT expressed in HEK293 cells after 1 hr by confocal microscopy in presence of S-citalopram; format: cell-based
How it was run: as §1
Target sequence in this assay (P31645 whole entry, looked up): as the sequence (P31645 whole entry) above

[7] = target: T1, Sodium-dependent serotonin transporter; assay: Binding affinity to EGFP fused human SERT expressed in HEK293 cells after 1 hr by confocal microscopy in presence of paroxetine; format: cell-based
How it was run: as §1
Target sequence in this assay (P31645 whole entry, looked up): as the sequence (P31645 whole entry) above

COS-7 [8] = assay: Ratio of Ki for human NET expressed in COS7 cells to Ki for human SERT expressed in COS7 cells; format: cell-based
[9] = target: T1, Sodium-dependent serotonin transporter; assay: Binding affinity to EGFP fused human SERT expressed in HEK293 cells after 1 hr by confocal microscopy in presence of 5-HT; format: cell-based
How it was run: as §1
Target sequence in this assay (P31645 whole entry, looked up): as the sequence (P31645 whole entry) above

| SMILES | pKi [1] | pKi [2] | pKi [3] | Activity [4] | Ratio Ki (COS-7 [5]) | Activity [6] | Activity [7] | Ratio Ki (COS-7 [8]) | Activity [9] |
| --- | --- | --- | --- | --- | --- | --- | --- | --- | --- |
| CN(C)CCCC1(c2ccc(F)cc2)OCc2cc(-c3cccc(N)c3)ccc21 (stereo not drawn) | 6.41 | – | – | – | – | – | – | – | – |
| CCN(CC)c1ccc2c(-c3ccc(S(=O)(=O)NCCCCCC(=O)NCCN4[C@@H]5CC[C@@H]4[C@@H](C(=O)OC)[C@@H](c4ccc(Cl)c(Cl)c4)C5)cc3S(=O)(=O)[O-])c3ccc(=[N+](CC)CC)cc-3oc2c1 | 6.41 | 7.21 | 6.71 | – | – | – | – | – | – |
| CCN(CC)c1ccc2c(-c3ccc(S(=O)(=O)NCCCCCC(=O)NCCC(=O)Nc4cccc(-c5ccc6c(c5)COC6(CCCN(C)C)c5ccc(F)cc5)c4)cc3S(=O)(=O)[O-])c3ccc(=[N+](CC)CC)cc-3oc2c1 (stereo not drawn) | 6.65 | 4.96 | 4.93 | Active | 50 | inactive | inactive | 50 | inactive |
